Columns and labels:
[1] = Antiproliferative activity against human OCI-M2 assessed as reduction in cell viability incubated for 48 hrs by CellTiter-Glo cell vaibility assay; assay type: functional, cell-based; settings: OCI-M2, 48 h
Method in brief: (§1)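 Tumour cell lines (SCLC panel and AML panel) exposed to increasing concentrations for 48 hours, then cell viability measured. Cell-killing EC50 taken from the concentration-response.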

OCI-AML-3 = assay: Antiproliferative activity against human OCI-AML-3 assessed as reduction in cell viability incubated for 48 hrs by CellTiter-Glo cell vaibility assay; assay type: functional, cell-based; settings: OCI-AML-3, 48 h; method in brief: as §1
MOLT-4 = assay: Antiproliferative activity against Bcl-xl dependent human MOLT-4 cells assessed as reduction in cell viability by measuring effect concentration by CellTiter-Glo reagent based assay; assay type: functional
THP-1 = assay: Antiproliferative activity against human THP-1 assessed as reduction in cell viability incubated for 48 hrs by CellTiter-Glo cell vaibility assay; assay type: functional, cell-based; settings: THP-1, 48 h; method in brief: as §1
[2] = Antiproliferative activity against human NCI-H847 assessed as reduction in cell viability incubated for 48 hrs by CellTiter-Glo cell vaibility assay; assay type: functional, cell-based; settings: NCI-H847, 48 h; method in brief: as §1
[3] = Antiproliferative activity against human UKE-1 harboring JAK2 V617F mutant assessed as reduction in cell viability incubated for 48 hrs by CellTiter-Glo cell vaibility assay; assay type: functional, cell-based; settings: UKE1, 48 h; method in brief: as §1
EOL1 = assay: Antiproliferative activity against human EOL1 assessed as reduction in cell viability incubated for 48 hrs by CellTiter-Glo cell vaibility assay; assay type: functional, cell-based; settings: EOL1, 48 h; method in brief: as §1
NCI-H187 = assay: Antiproliferative activity against human NCI-H187 assessed as reduction in cell viability incubated for 48 hrs by CellTiter-Glo cell vaibility assay; assay type: functional, cell-based; settings: NCI-H187, 48 h; method in brief: as §1
KG-1 = assay: Antiproliferative activity against human KG-1 assessed as reduction in cell viability incubated for 48 hrs by CellTiter-Glo cell vaibility assay; assay type: functional, cell-based; settings: KG-1, 48 h; method in brief: as §1
[4] = Antiproliferative activity against human MOLM16 assessed as reduction in cell viability incubated for 48 hrs by CellTiter-Glo cell vaibility assay; assay type: functional, cell-based, MOLM-16; settings: MOLM16, 48 h; method in brief: as §1
MV4-11 = assay: Antiproliferative activity against human MV4-11 assessed as reduction in cell viability incubated for 48 hrs by CellTiter-Glo cell vaibility assay; assay type: functional, cell-based; settings: MV4-11, 48 h; method in brief: as §1
Kasumi 1 = assay: Antiproliferative activity against human Kasumi 1 assessed as reduction in cell viability incubated for 48 hrs by CellTiter-Glo cell vaibility assay; assay type: functional, cell-based; settings: Kasumi 1, 48 h; method in brief: as §1
[5] = target: Induced myeloid leukemia cell differentiation protein Mcl-1 (Homo sapiens, UniProt Q07820); assay: Binding affinity to MCL-1 (unknown origin) assessed as dissociation constant incubated for 1 hrs by TR-FRET assay
[6] = Inhibition of granulocyte colony formation in human bone marrow cells at 0.1 to 20 uM incubated for 14 to 16 days by light microscopic analysis; assay type: toxicity, cell-based; settings: bone marrow cell, dose lower 0.1 µM, time lower 14 day, dose upper 20 µM, time upper 16 day
Method in brief: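 Isolated human bone marrow cells cultured in semisolid medium with increasing inhibitor concentrations; granulocyte (neutrophil) colonies counted by light microscopy after 15–16 days; triplicate means with SD; Student's t test versus solvent control.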

[7] = Antiproliferative activity against human ME-1 assessed as reduction in cell viability incubated for 48 hrs by CellTiter-Glo cell vaibility assay; assay type: functional, cell-based; settings: ME-1, 48 h; method in brief: as §1
MOLM-13 = assay: Antiproliferative activity against human MOLM-13 assessed as reduction in cell viability incubated for 48 hrs by CellTiter-Glo cell vaibility assay; assay type: functional, cell-based; settings: MOLM-13, 48 h; method in brief: as §1
[8] = Inhibition of granulocyte colony formation in human bone marrow cells at 0.1 to 20 uM incubated for 14 to 16 days in presence of docetaxel by light microscopic analysis; assay type: toxicity, cell-based; settings: bone marrow cell, dose lower 0.1 µM, time lower 14 day, dose upper 20 µM, time upper 16 day
Method in brief: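 Human bone marrow granulocyte colony-forming assay in semisolid medium, increasing inhibitor concentrations ± 5 nM docetaxel; colonies counted by light microscopy after 14 days; triplicate means with SD; combinations compared with docetaxel alone by Student's t test.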

[9] = Antiproliferative activity against human HNT-34 assessed as reduction in cell viability incubated for 48 hrs by CellTiter-Glo cell vaibility assay; assay type: functional, cell-based; settings: HNT-34, 48 h; method in brief: as §1
ML-2 = assay: Antiproliferative activity against human ML-2 assessed as reduction in cell viability incubated for 48 hrs by CellTiter-Glo cell vaibility assay; assay type: functional, cell-based; settings: ML-2, 48 h; method in brief: as §1
NCI-H345 = assay: Antiproliferative activity against human NCI-H345 assessed as reduction in cell viability incubated for 48 hrs by CellTiter-Glo cell vaibility assay; assay type: functional, cell-based; settings: NCI-H345, 48 h; method in brief: as §1
NCI-H69 = assay: Antiproliferative activity against human NCI-H69 assessed as reduction in cell viability incubated for 48 hrs by CellTiter-Glo cell vaibility assay; assay type: functional, cell-based; settings: NCI-H69, 48 h; method in brief: as §1
OCI-AML2 = assay: Antiproliferative activity against human OCI-AML2 assessed as reduction in cell viability incubated for 48 hrs by CellTiter-Glo cell vaibility assay; assay type: functional, cell-based; settings: OCI-AML2, 48 h; method in brief: as §1
OCI-AML-5 = assay: Antiproliferative activity against human OCI-AML5 assessed as reduction in cell viability incubated for 48 hrs by CellTiter-Glo cell vaibility assay; assay type: functional, cell-based; settings: OCI-AML-5, 48 h; method in brief: as §1
NCI-H1048 = assay: Antiproliferative activity against human NCI-H1048 assessed as reduction in cell viability incubated for 48 hrs by CellTiter-Glo cell vaibility assay; assay type: functional, cell-based; settings: NCI-H1048, 48 h; method in brief: as §1
NCI-H1836 = assay: Antiproliferative activity against human NCI-H1836 assessed as reduction in cell viability incubated for 48 hrs by CellTiter-Glo cell vaibility assay; assay type: functional, cell-based; settings: NCI-H1836, 48 h; method in brief: as §1
NCI-H446 = assay: Antiproliferative activity against human NCI-H446 assessed as reduction in cell viability incubated for 48 hrs by CellTiter-Glo cell vaibility assay; assay type: functional, cell-based; settings: NCI-H446, 48 h; method in brief: as §1
DMS-79 = assay: Antiproliferative activity against human DMS 79 assessed as reduction in cell viability incubated for 48 hrs by CellTiter-Glo cell vaibility assay; assay type: functional, cell-based; settings: DMS-79, 48 h; method in brief: as §1
[10] = Antiproliferative activity against human PL-21 assessed as reduction in cell viability incubated for 48 hrs by CellTiter-Glo cell vaibility assay; assay type: functional, cell-based; settings: PL-21, 48 h; method in brief: as §1
SIG-M5 = assay: Antiproliferative activity against human SIG-M5 assessed as reduction in cell viability incubated for 48 hrs by CellTiter-Glo cell vaibility assay; assay type: functional, cell-based; settings: SIG-M5, 48 h; method in brief: as §1
NCI-H1417 = assay: Antiproliferative activity against human NCI-H1417 assessed as reduction in cell viability incubated for 48 hrs by CellTiter-Glo cell vaibility assay; assay type: functional, cell-based; settings: NCI-H1417, 48 h; method in brief: as §1
NCI-H211 = assay: Antiproliferative activity against human NCI-H211 assessed as reduction in cell viability incubated for 48 hrs by CellTiter-Glo cell vaibility assay; assay type: functional, cell-based; settings: NCI-H211, 48 h; method in brief: as §1
NCI-H889 = assay: Antiproliferative activity against human NCI-H889 assessed as reduction in cell viability incubated for 48 hrs by CellTiter-Glo cell vaibility assay; assay type: functional, cell-based; settings: NCI-H889, 48 h; method in brief: as §1
SKM-1 = assay: Antiproliferative activity against human SKM-1 assessed as reduction in cell viability incubated for 48 hrs by CellTiter-Glo cell vaibility assay; assay type: functional, cell-based; settings: SKM-1, 48 h; method in brief: as §1
SET-2 = assay: Antiproliferative activity against human SET2 harboring JAK2 V617F mutant assessed as reduction in cell viability incubated for 48 hrs by CellTiter-Glo cell vaibility assay; assay type: functional, cell-based; settings: SET-2, 48 h; method in brief: as §1
GDM-1 = assay: Antiproliferative activity against human GDM-1 assessed as reduction in cell viability incubated for 48 hrs by CellTiter-Glo cell vaibility assay; assay type: functional, cell-based; settings: GDM-1, 48 h; method in brief: as §1
HEL = assay: Antiproliferative activity against human HEL harboring JAK2 V617F mutant assessed as reduction in cell viability incubated for 48 hrs by CellTiter-Glo cell vaibility assay; assay type: functional, cell-based; method in brief: as §1
NOMO-1 = assay: Antiproliferative activity against human NOMO-1 assessed as reduction in cell viability incubated for 48 hrs by CellTiter-Glo cell vaibility assay; assay type: functional, cell-based; settings: NOMO-1, 48 h; method in brief: as §1
[11] = Antiproliferative activity against human OCI-M1 assessed as reduction in cell viability incubated for 48 hrs by CellTiter-Glo cell vaibility assay; assay type: functional, cell-based; settings: OCI-M1, 48 h; method in brief: as §1
HL-60 = assay: Antiproliferative activity against human HL-60 assessed as reduction in cell viability incubated for 48 hrs by CellTiter-Glo cell vaibility assay; assay type: functional, cell-based; settings: HL-60, 48 h; method in brief: as §1

Chain of Induced myeloid leukemia cell differentiation protein Mcl-1 (Q07820 whole entry): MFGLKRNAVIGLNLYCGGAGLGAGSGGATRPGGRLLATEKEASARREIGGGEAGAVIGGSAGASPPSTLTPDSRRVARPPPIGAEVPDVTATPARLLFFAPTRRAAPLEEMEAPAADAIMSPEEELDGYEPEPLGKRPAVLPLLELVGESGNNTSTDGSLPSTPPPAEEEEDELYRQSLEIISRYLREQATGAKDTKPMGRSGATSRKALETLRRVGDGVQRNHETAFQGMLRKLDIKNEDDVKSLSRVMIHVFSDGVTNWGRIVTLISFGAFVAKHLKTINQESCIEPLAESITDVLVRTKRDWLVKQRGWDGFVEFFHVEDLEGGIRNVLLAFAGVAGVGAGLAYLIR

EC50 (OCI-AML-3): > 5 µM | EC50 (MOLT-4): > 5 µM | EC50 (THP-1): 0.82 µM | EC50 (NCI-H187): 0.85 µM | EC50 (MV4-11): 0.1 µM | Ki [5]: > 0.444 µM | EC50 (MOLM-13): 0.1 µM | EC50 (NCI-H345): 1.2 µM | EC50 (NCI-H69): 3.86 µM | EC50 (OCI-AML2): 0.1 µM | EC50 (OCI-AML-5): 0.11 µM | EC50 (NCI-H1048): 2.7 µM | EC50 (NCI-H1836): 5 µM | EC50 (NCI-H446): 2.4 µM | EC50 (NCI-H1417): 4.1 µM | EC50 (NCI-H211): 0.33 µM | EC50 (NCI-H889): 0.015 µM | EC50 (SKM-1): 2.53 µM | EC50 (HL-60): 0.1 µM
Compound: CC1(C)CCC(CN2CCN(c3ccc(C(=O)NS(=O)(=O)c4ccc(NCC5CCOCC5)c([N+](=O)[O-])c4)c(Oc4cnc5[nH]ccc5c4)c3)CC2)=C(c2ccc(Cl)cc2)C1 [VENETOCLAX]
EC50 [1]: 4.05 µM | EC50 [2]: 3.9 µM | EC50 [3]: 3.06 µM | EC50 (EOL1): 0.1 µM | EC50 (KG-1): 1.2 µM | EC50 [4]: 0.04 µM | EC50 (Kasumi 1): 1 µM | Activity [6]: Toxic | EC50 [7]: > 5 µM | Activity [8]: Toxic | EC50 [9]: 1.7 µM | EC50 (ML-2): 0.1 µM | EC50 (DMS-79): 4.62 µM | EC50 [10]: 1.81 µM | EC50 (SIG-M5): 0.1 µM | EC50 (SET-2): 3.33 µM | EC50 (GDM-1): 0.1 µM | EC50 (HEL): 3.37 µM | EC50 (NOMO-1): > 5 µM | EC50 [11]: > 5 µM
